High-throughput results: PubChem BioAssay, several laboratories
MPTP block: inhibitors of mitochondrial permeability transition pore; actives 1.4% (n = 360,000); isolated mouse mitochondria, Ca2+ swelling absorbance, 30 min; inhibition, % at 10 µM;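 active = inhibition of 50% or more, scaled per plate between neutral and stimulator controls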
T cruzi inh: T. cruzi replication inhibition. T. cruzi beta-gal in NIH3T3, luminescence, 90 h. inhibition, % (no concentration beside the values). actives 1.4% (n = 300,000);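 active = mean inhibition across valid replicates above about 55%, limit read from the data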;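 note: signal also drops with host cell toxicity which is not excluded here; higher percent means less beta-gal luminescence so fewer parasites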
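Assay system: NIH/3T3 host cells with β-galactosidase reporter T. cruzi; input: 5,000 host fibroblasts per well; compound: single 50 nL compound addition per well in DMSO; timing: ≥90 h infection period, 3 h prior cell attachment; measured by: GalScreen β-gal luminescence, detergent lysis, 60 min; evaluation: percent inhibition of parasite-derived β-gal signal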
Redox H2O2 prof: compounds producing H2O2 with reducing agent – biochemical, NIH compound library profiling, artefact control for MLSCN library redox annotation, primary screen; activation, % at 10 µM; actives 0.03% (n = 200,000); DTT-dependent redox cycling H2O2, phenol red/HRP absorbance; 100% = 100 µM peroxide control, 0% = buffer;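 active = activation of at least 50% relative to the plate's high and low controls in the primary single-dose screen; inactive = activation below 50%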;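 note: compound incubated with DTT at 0.8 mM final as the reducing agent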
Lmaj promast: inhibitors of Leishmania major promastigote growth | Leishmania major promastigotes, resazurin fluorescence viability | AID 1063 | actives 9% (n = 200,000) | inhibition, % at 10 µM; in the data active = inhibition above about 50%;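 note: promastigotes grown with compound for 44 hours at 28 °C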
Hep lipid drop: hepatic lipid droplet formation modulation | AML12 mouse hepatocytes, oleate lipid droplets, BODIPY imaging | inhibition, % at 6.5 µM | actives 0.4% (n = 240,000);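 active = lipid droplet intensity inhibited by at least 50%, with more than 500 cells counted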
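Technique: fluorescence imaging, 20x objective, two fields per well / Assay system: AML12 hepatocytes (mouse) / Measure: % inhibition of lipid droplet signal / Doses: 6.5 µM single-point dosing / Incubation: overnight exposure / Reagent: 100 µM oleic acid challenge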
A number is an active result; i = inactive; nt = no result shown. Many of the other results were omitted from the sample, so hits are more common in it than they were.

SMILES	MPTP block	T cruzi inh	Redox H2O2 prof	Lmaj promast	Hep lipid drop
C=CCOc1cccc(/C=C2\C(=O)N(Cc3ccc(C)cc3)C(C)=C2C(=O)OC)c1	i	i	i	92	i
COc1ccc(NC(=O)C2CCCN2C(=O)NC2CCCCC2)cc1 (configuration not stated)	i	i	nt	nt	i
COc1ccc2sc(N(CCN(C)C)C(=O)c3cc(Cl)sc3Cl)nc2c1	i	i	i	i	i
O=C(CSc1n[nH]c(-c2ccncc2)n1)Nc1ccc(Cl)c(C(=O)O)c1	i	i	nt	nt	i
CC(=O)Nc1ccc(N2CCN(Cc3ccccc3F)CC2)cc1	i	i	i	50.4	i
Cc1ccc(-c2csc(=Nc3cccnc3)n2CCCN2CCCC2=O)cc1C	i	i	i	i	i
N=c1n(CC(=O)c2ccc([N+](=O)[O-])cc2)c2ccccc2n1Cc1ccccc1Cl	i	nt	i	101	i
Cc1ccc(C)c(NS(=O)(=O)c2cc(C(=O)NCCSC3CCCCC3)ccc2C)c1	i	i	i	97	nt
Cc1cccc2cc(CN(Cc3nnnn3Cc3ccco3)C3CCCC3)c3nnnn3c12	i	i	i	59	i
O=[N+]([O-])c1ccc(S(=O)(=O)NCC(c2ccco2)N2CCc3ccccc3C2)cc1 (configuration not stated)	i	61.0	nt	nt	nt
COCc1cc(Sc2ccc(Cl)cc2)nc(C)n1	i	i	i	i	i
CSc1cccc(NC(=O)Nc2ccccc2C(N)=O)c1	i	i	nt	nt	i
COc1cc2c(cc1OC)CN(c1ccc(-c3ccccc3OC)nn1)CC2	i	i	i	100	i
COc1cccc(C(=O)C2CCCN(C/C=C/c3ccccc3OC)C2)c1 (configuration not stated)	i	i	i	i	i
CC(=O)N1CCN(c2ccc(Nc3ncnc4c3oc3ccccc34)cc2)CC1	i	i	i	62.3	nt
O=C(CSc1nc2ccc(Cl)cc2[nH]1)NCCc1ccccc1	i	i	i	i	i
CN(CCCS(=O)(=O)[O-])c1ccc(/C=C/c2ccc3ccccc3[n+]2C)cc1	i	i	nt	nt	i
CS(=O)(=O)c1ncc(Cl)c(C(=O)Nc2ccc(N3CCOCC3)cc2)n1	i	i	i	i	i
c1ccc(CN2CCN(c3nc(-c4ccccc4)nc4ccccc34)CC2)cc1	i	i	i	68	i
CN(C)CCN(C(=O)c1cc(Cl)sc1Cl)c1nc2ccc(F)cc2s1	i	56.1	i	i	i
CC(=O)N(Cc1ccco1)Cc1cc2cccc(C)c2n2nnnc12	nt	i	i	i	i
CCOC(=O)C1=NN(C(=O)c2ccc(OC)cc2)C(O)(c2ccc(Cl)cc2)C1 (configuration not stated)	i	i	i	i	i
C=CCn1c(=O)c2c(nc3n2CC(C)CN3CCc2ccccc2)n(C)c1=O (configuration not stated)	i	i	nt	nt	i
COc1ccc(-c2c(C)oc3c(CN4CCN(C)CC4)c(O)ccc3c2=O)cc1	i	i	i	99	i
Cc1ccccc1CN1CCc2c(OCC(=O)N3CCCc4ccccc43)cccc2C1=O	i	i	i	96.3	i
SMILES	MPTP block	T cruzi inh	Redox H2O2 prof	Lmaj promast	Hep lipid drop
Cc1ccc2nc(-c3cccc(NC(=O)c4ccco4)c3)[nH]c2c1	i	i	i	i	i
Cc1ccccc1Cn1ccc(=NCc2ccccc2)cc1	nt	i	i	100	i
Cc1ccc(C2CC(c3cccs3)=NN2C(=O)CSc2nc(=O)n3ccc(C)cc3n2)cc1 (configuration not stated)	i	60	nt	nt	nt
COCCCNCCOCCOc1ccc(C)cc1[N+](=O)[O-]	i	i	i	94	nt
COC(=O)c1[nH]c2cccc(OC)c2c1NC(=O)CCN1CCN(c2cccc(Cl)c2)CC1	nt	nt	i	100	nt
COCOCCn1cc(CN2CCS(=O)(=O)N(Cc3ccc(-c4ccc(F)nc4)cc3)C(CC(C)C)C2=O)nn1 (configuration not stated)	i	nt	nt	nt	nt
CCN(CC)c1c([N+](=O)[O-])c(=O)n(C)c2ccccc12	i	i	i	i	i
CCOC(=O)C1=CCN(S(=O)(=O)c2ccccc2F)C1c1cccc(Cl)c1 (configuration not stated)	i	nt	nt	nt	nt
CN(CC(=O)Nc1ccccc1C(F)(F)F)C(=O)COc1ncnc2ccccc12	i	i	i	i	i
Nc1c(C(=O)NCCN2CCOCC2)c2nc3ccccc3nc2n1-c1ccccc1	i	i	i	i	nt
CCN1CCN(CCOc2cccc(Cl)c2Cl)CC1	i	77.6	i	85.8	i
COC(=O)c1ccc(CN2CCN(CCC(C)C)C(CCO)C2)cc1 (configuration not stated)	i	i	i	62.0	i
Cc1ccc(S(=O)(=O)c2nc(NCCN(C)C)sc2Cl)cc1	i	i	i	89	nt
CCS(=O)(=O)N1CCN(C2CCC(c3ccccc3)CC2)CC1 (configuration not stated)	i	i	i	99	nt
CCN(CC)S(=O)(=O)c1cc(C(=O)NC2=NCCS2)ccc1Cl	i	i	i	i	nt
COc1ccc(N2CCN(C(=O)CSc3ncnc4scc(-c5ccc(C)cc5)c34)CC2)cc1	i	75.8	i	i	nt
O=C(COc1ccccc1)NC1CCCCC1	i	i	i	i	i
COC(=O)C1=C(C)N(c2ccc(Cl)c(Cl)c2)C(=O)C1	i	i	i	80.4	i
Cc1cccc(NC(=S)N(CCN2CCOCC2)Cc2cc3cc4c(cc3[nH]c2=O)OCO4)c1	i	i	i	i	i
COc1ccc(-n2c(SCC(=O)C(C)(C)C)nc3c(sc(=S)n3-c3ccccc3)c2=O)c(OC)c1	i	60	nt	nt	i
Cn1cnnc1SCC(=O)Nc1ccc(Cl)c(S(=O)(=O)N2CCOCC2)c1	i	i	i	i	i
COC(=O)c1ccc(C2=NOC(C)(c3sc(-c4ccccc4)nc3C)C2)cc1 (configuration not stated)	i	i	nt	nt	i
CCC(=O)N1N=C(c2ccccc2)CC1c1ccccc1 (configuration not stated)	i	i	nt	nt	i
CC(C)c1ccc(CN2CC(C(=O)Nc3ccccc3)CC2=O)cc1 (configuration not stated)	i	i	i	62.3	i
CN(C)CCN(Cc1ccccc1)C(=O)c1[nH]c(C(F)(F)F)nc1-c1ccccc1	i	nt	nt	nt	nt
SMILES	MPTP block	T cruzi inh	Redox H2O2 prof	Lmaj promast	Hep lipid drop
CC(C)(C)c1ccc(/C=N/NC(=S)Nc2cccnc2)cc1	nt	i	i	i	i
Cc1ccc(S(=O)(=O)N2CCN(C(C)C(=O)Nc3ccccc3-c3ccccc3)CC2)cc1 (configuration not stated)	i	i	i	93.6	i
Clc1cccc(C2CCN(Cc3nc(CC4CC4)no3)C2)c1 (configuration not stated)	i	i	i	i	i
Cc1ccccc1OCC(=O)NCC(=O)N/N=C/c1ccc(Br)o1	i	i	i	i	i
Clc1cccc(-c2nnc(SCc3nc4ccccc4[nH]3)n2Cc2ccco2)c1	i	i	i	i	nt
O=C(CCN1C(=O)/C(=C/c2ccc(F)cc2)SC1=S)NNC(=O)c1cccnc1	i	i	i	i	i
CCN(CC)c1ccc(/C=N/NC(=O)c2c(Cl)cnn2C)c(O)c1	i	i	i	99	i
